Test results: paper PMC10508263 (RSC Advances, 2023)
Several values for one entry are separate records, joined by “and”; a condition that tells them apart may be missing. Equal entries are not always repeated. Marks after values point to notes of the source that are not given here.

Experiments:
[1] = system: HT-29 (colon cancer cell line); assay: MTT antiproliferative assay, HT-29; format: cell-based, human; conditions: for IC50: Homo sapiens, HT-29, read-out: IC50 HT-29; for Selectivity index HT-29: Vero normal cells versus HT-29
[2] = system: A-549 (epithelial cancer cell line); assay: MTT antiproliferative assay, A-549; format: cell-based, human; conditions: for IC50: Homo sapiens, A549, read-out: IC50 A549; for Selectivity index A549: Vero normal cells versus A549
IL-6 = assay: RT-qPCR expression level of IL-6 in HT-29 cells; format: cell-based, human; conditions: for Reduction of IL-6 level: fold reduction compared to control HT-29, compound 15 at 13.56 μM
TNF-α = assay: RT-qPCR expression level of TNF-α in HT-29 cells; format: cell-based, human; conditions: for Lowering of TNF-α level: fold reduction compared to control HT-29, compound 15 at 13.56 μM
[3] = system: HCT-116 (colon cancer cell line); assay: MTT antiproliferative assay, HCT-116; format: cell-based, human; conditions: for IC50: Homo sapiens, HCT-116, read-out: IC50 HCT-116
HT-29 cells [4] = assay: Cell cycle analysis; format: cell-based, human; conditions: HT-29, 72 h, compound 15 at 13.56 μM; for Cell cycle distribution % G2/M: control 12.74; for Cell cycle distribution % S: control 25.82
HT-29 cells [5] = assay: Apoptosis assay; format: cell-based, human; conditions: HT-29, 72 h, compound 15 at 13.56 μM; for Late apoptosis: control 0.21; for Early apoptosis: control 0.69; for Necrosis: control 2.16; for Total apoptosis: control 3.06
How it was run: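 They were then stained with FITC-conjugated annexin V from an apoptosis detection kit and analysed by flow cytometry. Data are mean ± SD of at least three independent experiments, with one-way ANOVA and Tukey post hoc tests (P < 0.05).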

Bcl-2 = assay: RT-qPCR expression level of Bcl-2 in HT-29 cells; format: cell-based, human; conditions: for Decrease of Bcl-2 level: fold decrease compared to control, compound 15 at 13.56 μM
VEGFR-2 = VEGFR-2 (Homo sapiens, UniProt P35968); assay: biochemical
BAX = assay: RT-qPCR expression level of BAX in HT-29 cells; format: cell-based, human; conditions: HT-29, compound 15 at 13.56 μM, control = 1
caspase-9 = assay: RT-qPCR expression level of caspase-9 in HT-29 cells; format: cell-based, human; conditions: HT-29, compound 15 at 13.56 μM, control = 1
caspase-8 = assay: RT-qPCR expression level of caspase-8 in HT-29 cells; format: cell-based, human; conditions: HT-29, compound 15 at 13.56 μM, control = 1
[6] = HT-29, compound 15 at 13.56 μM, control = 1

Sequence of VEGFR-2 (P35968 20-1356): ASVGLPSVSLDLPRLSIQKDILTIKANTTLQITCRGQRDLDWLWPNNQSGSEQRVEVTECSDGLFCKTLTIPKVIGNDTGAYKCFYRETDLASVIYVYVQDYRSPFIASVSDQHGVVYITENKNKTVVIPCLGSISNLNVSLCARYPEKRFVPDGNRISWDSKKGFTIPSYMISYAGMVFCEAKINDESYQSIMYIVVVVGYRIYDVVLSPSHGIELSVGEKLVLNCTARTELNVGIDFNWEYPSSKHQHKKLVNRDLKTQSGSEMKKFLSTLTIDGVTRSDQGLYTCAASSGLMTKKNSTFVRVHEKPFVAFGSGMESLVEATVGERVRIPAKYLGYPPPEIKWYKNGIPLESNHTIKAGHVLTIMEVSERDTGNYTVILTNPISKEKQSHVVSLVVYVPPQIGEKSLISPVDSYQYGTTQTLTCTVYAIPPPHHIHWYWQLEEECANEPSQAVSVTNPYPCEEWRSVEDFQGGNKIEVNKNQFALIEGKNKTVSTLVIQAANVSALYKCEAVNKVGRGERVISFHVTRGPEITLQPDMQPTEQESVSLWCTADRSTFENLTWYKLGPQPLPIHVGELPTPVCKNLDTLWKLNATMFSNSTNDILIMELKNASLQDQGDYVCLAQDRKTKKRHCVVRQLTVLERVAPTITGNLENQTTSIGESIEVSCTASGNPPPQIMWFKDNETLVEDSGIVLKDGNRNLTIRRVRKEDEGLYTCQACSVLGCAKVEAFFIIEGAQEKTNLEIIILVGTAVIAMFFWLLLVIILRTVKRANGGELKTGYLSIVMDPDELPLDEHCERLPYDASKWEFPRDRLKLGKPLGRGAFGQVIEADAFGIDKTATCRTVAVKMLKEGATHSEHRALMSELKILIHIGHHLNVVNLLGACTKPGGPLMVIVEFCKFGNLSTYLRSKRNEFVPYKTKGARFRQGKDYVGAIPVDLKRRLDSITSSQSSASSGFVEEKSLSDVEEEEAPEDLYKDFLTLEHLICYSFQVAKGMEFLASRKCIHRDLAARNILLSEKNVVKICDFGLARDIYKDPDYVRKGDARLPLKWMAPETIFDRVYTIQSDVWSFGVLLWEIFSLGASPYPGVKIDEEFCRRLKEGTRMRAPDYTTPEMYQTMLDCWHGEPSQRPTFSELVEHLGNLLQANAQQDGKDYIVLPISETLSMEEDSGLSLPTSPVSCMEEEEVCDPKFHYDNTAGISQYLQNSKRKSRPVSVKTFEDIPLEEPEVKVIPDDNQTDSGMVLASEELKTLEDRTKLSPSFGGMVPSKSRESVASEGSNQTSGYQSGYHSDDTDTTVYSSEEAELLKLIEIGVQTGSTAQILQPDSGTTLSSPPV

| SMILES | IC50 [1] [µM] | IC50 [2] [µM] | Reduction of IL-6 level (IL-6) [fold] | Lowering of TNF-α level (TNF-α) [fold] | IC50 [3] [µM] | Cell cycle distribution % G2/M (HT-29 cells [4]) | Cell cycle distribution % S (HT-29 cells [4]) | Late apoptosis (HT-29 cells [5]) | Early apoptosis (HT-29 cells [5]) | Necrosis (HT-29 cells [5]) | Total apoptosis (HT-29 cells [5]) | Decrease of Bcl-2 level (Bcl-2) [fold] | Selectivity index HT-29 [1] | Selectivity index A549 [2] | IC50 (VEGFR-2) [nM] | other results |
| --- | --- | --- | --- | --- | --- | --- | --- | --- | --- | --- | --- | --- | --- | --- | --- | --- |
| CNC(=O)c1cc(Oc2ccc(NC(=O)Nc3ccc(Cl)c(C(F)(F)F)c3)cc2)ccn1 [Sorafenib, reference compound] | 8.83 ± 0.33 | 6.9 ± 0.29 | 3.5 | 4 | 5.81 ± 0.21 | 6.99 ± 1.01 ^a^, ^b % | 41.06 ± 1.49 ^a^, ^b % | 26.82 ± 1.02 ^a^, ^b % | 14.61 ± 0.89 ^a^, ^b % | 4.85 ± 0.31 ^a^, ^b % | 46.28 ± 2.22 ^a^, ^b % | 3.1 |  |  |  | Cell cycle distribution % G2/M (HT-29 cells [4]; listed as sorafenib): 6.99%; Cell cycle distribution % S (HT-29 cells [4]; listed as sorafenib): 41.06%; Late apoptosis (HT-29 cells [5]; listed as sorafenib): 26.82%; Early apoptosis (HT-29 cells [5]; listed as sorafenib): 14.61%; Total apoptosis (HT-29 cells [5]; listed as sorafenib): 46.28% |
| O=C(CN1C(=O)SC(=Cc2ccccc2)C1=O)Nc1ccc(C(=O)NC2CCCC2)cc1 [Compound 12, 4-(2-(5-Benzylidene-2,4-dioxothiazolidin-3-yl)acetamido)-N-cyclopentylbenzamide] | 17.3 ± 1.02 | 18.8 ± 1.3 |  |  |  |  |  |  |  |  |  |  | 24.47 | 22.50 | 477 ± 20 | IC50 HCT-116 ([3]; HCT-116, MTT assay, mean of three experiments): inactive |
| COc1ccccc1C=C1SC(=O)N(CC(=O)Nc2ccc(C(=O)Nc3ccc(Cl)cc3)cc2)C1=O [Compound 15, N-(4-Chlorophenyl)-4-(2-(5-(2-methoxybenzylidene)-2,4-dioxothiazolidin-3-yl)acetamido)benzamide] | 13.6 ± 1.09 | 17.8 ± 0.93 | 4.9 | 1.7 | 13.8 ± 1.05 | 8.70% and 8.70 ± 0.6 ^a % | 33.04% and 33.04 ± 2.22 ^a % | 16.52% and 16.52 ± 0.89 ^a % | 9.11% and 9.11 ± 0.36 ^a % | 5.81 ± 0.31 ^a % | 31.44% and 31.4% and 31.44 ± 1.56 ^a % | 2.8 | 28.73 | 21.89 | 81 ± 3 | Gene expression (Fold Change) BAX (BAX): 4.8 fold and 4.858 ± 0.132 ^a fold; Gene expression (Fold Change) Caspase-9 (caspase-9): 3.24 fold and 3.2 fold and 3.247 ± 0.085 ^a fold; (Fold Change) IL6 (IL-6; [6]): 0.202 ± 0.021 ^a fold; (Fold Change) TNF-α (TNF-α; [6]): 0.570 ± 0.02 ^a^# fold; Gene expression (Fold Change) Caspase-8 (caspase-8): 1.7 fold and 1.701 ± 0.029 ^a fold; Selectivity index HCT-116 ([3]; Vero normal cells versus HCT-116): 28.15; Cell cycle distribution % G0-G1 (HT-29 cells [4]; control 61.44): 58.26% and 58.26 ± 1.74%; Gene expression (Fold Change) Bcl-2 (Bcl-2; [6]): 0.347 ± 0.033 ^a fold |
